This note sets out measurements from ChEMBL document CHEMBL2321721 (ACS Med Chem Lett, 2013).

Active and inactive are the calls of the source. No cut-off for these calls is given here.

Data set [1] in a line: Partition coefficient, log P of the compound. In kind it is physicochemical. As to conditions: octanol/water.
Data set [2] concerns the target T1, Ribosomal protein S6 kinase alpha-3 (Homo sapiens, UniProt P51812). The experiment in a line: Inhibition of recombinant RSK2 (unknown origin) expressed in baculovirus infected Sf9 cells assessed as decrease in substrate phosphorylation using GST-fusion protein containing ERalpha-Ser167 sequence-RLASTND as substrate by chemiluminescence analysis.
In data set [3] the test system is MCF7. Put plainly: Decrease in cyclin D1 level in human PMA-stimulated MCF7 cells at 100 uM pretreated for 2 hrs prior to PMA addition measured after 20 mins by immunoblot analysis. In kind it is functional, cell-based. The procedure, abridged: (§1)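 MCF-7 cells pretreated with inhibitor or vehicle, then stimulated with PMA or treated with DMSO vehicle. Lysates analysed by immunoblotting for eEF2 phosphorylation and other RSK biomarkers. Inhibitor concentrations were 100 μM or 25 μM.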

For another data set, the system named is Plasma. Put plainly: Cmax in CD1 mouse plasma at 2.5 mg/kg, ip. Set-up: dose 2.5 mg/kg, route intraperitoneal. As to conditions: in vivo. In kind it is ADME, organism-based. The procedure, abridged: (§2)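 Male CD-1 mice given a single dose, 1 mg/kg iv or 2.5 mg/kg ip, in 1:1:15 Cremophor:EtOH:phosphate-buffered saline carrier. Plasma concentrations measured. AUC extrapolated to infinity and normalized to dose in mg/kg. C0 is maximum plasma concentration extrapolated to t = 0. Cmax is the observed maximum plasma concentration.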

Data set [4] is described as follows: Half life in CD1 mouse at 1 mg/kg, iv. In kind it is ADME, organism-based. Set-up: dose 1 mg/kg, route intravenous. As to conditions: in vivo. The procedure, abridged:
as §2

Data set [5] in a line: Half life in CD1 mouse at 2.5 mg/kg, ip. The settings on record: in vivo. Further details: dose 2.5 mg/kg, route intraperitoneal. In kind it is ADME, organism-based. Summed up: as §2
Data set [6] in a line: Initial plasma concentration in CD1 mouse at 1 mg/kg, iv. In kind it is ADME, organism-based. Further details: dose 1 mg/kg, route intravenous. Summed up: as §2
Data set [7] deals with Mus musculus. Put plainly: Dose normalized AUC in CD1 mouse at 2.5 mg/kg, ip. Further details: dose 2.5 mg/kg, route intraperitoneal. The class given is ADME, organism-based. The settings on record: in vivo. The procedure, abridged:
as §2

Data set [8] has as its system Mus musculus. Put plainly: Dose normalized AUC in CD1 mouse at 1 mg/kg, iv. The class given is ADME, organism-based. Set-up: dose 1 mg/kg, route intravenous. As to conditions: in vivo. Summed up: as §2
The target in data set [9] is T1, Ribosomal protein S6 kinase alpha-3. The settings on record: MCF7, 100 uM.
Data set [10] shares this target. The settings on record: MCF7, 100 uM. This is another data set of the same source.
For data set [11] the target is unchanged. The experiment in a line: Inhibition of RSK2 in human PMA-stimulated MCF7 cells assessed as decrease in expression of 27kDa protein harboring (Lys/Arg)X(Lys/Arg)XX(pSer/pThr) motif at 25 uM pretreated for 24 hrs prior to PMA addition measured after 20 mins immunoblot analysis. In kind it is cell-based. The procedure, abridged: as §1
In general terms: In western blotting, separated proteins are transferred to a membrane and probed.

Data set [12] relates to MCF7. Put plainly: Decrease in cyclin D1 level in human PMA-stimulated MCF7 cells at 25 uM pretreated for 24 hrs prior to PMA addition measured after 20 mins by immunoblot analysis. The class given is functional, cell-based. The procedure, abridged: as §1
A further data set has as its system MCF-10A. The experiment in a line: Inhibition of human MCF10A cell proliferation assessed as decrease in ATP content after 48 hrs by CellTiter-GloTM assay. The class given is cell-based. Summed up:
(§3)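 Compounds added at time 0 to MCF-7 or MCF-10A cells at various concentrations, 25 μM or lower. Proliferation read as ATP content after 48 h of treatment, expressed as fold proliferation as a percentage of vehicle-treated cells. n = 3 in quadruplicate, SD, Student's t test.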
(Cellular ATP, detected with luciferase, serves as a proxy for viable cell number.)

The target of data set [13] is T1, Ribosomal protein S6 kinase alpha-3. Put plainly: Inhibition of RSK2 in human MCF7 cells assessed as reduction of PMA-induced decrease in EF2 kinase phosphorylation at 25 uM pretreated for 24 hrs prior to PMA addition measured after 20 mins by immunoblot analysis. The class given is cell-based. Summed up:
as §1

In data set [14] the test system is MCF7. Put plainly: Inhibition of human MCF7 cell proliferation assessed as decrease in ATP content at 25 uM after 48 hrs by CellTiter-GloTM assay relative to SL0101. The class given is functional. The settings on record: MCF7, 48 h. The procedure, abridged:
as §3

The target in data set [15] is T1, Ribosomal protein S6 kinase alpha-3. Put plainly: Ratio of SL0101 IC50 to compound IC50 for recombinant RSK2 (unknown origin) expressed in baculovirus infected Sf9 cells by chemiluminescence analysis.

T1 sequence (P51812 whole entry, the tested form may be a part): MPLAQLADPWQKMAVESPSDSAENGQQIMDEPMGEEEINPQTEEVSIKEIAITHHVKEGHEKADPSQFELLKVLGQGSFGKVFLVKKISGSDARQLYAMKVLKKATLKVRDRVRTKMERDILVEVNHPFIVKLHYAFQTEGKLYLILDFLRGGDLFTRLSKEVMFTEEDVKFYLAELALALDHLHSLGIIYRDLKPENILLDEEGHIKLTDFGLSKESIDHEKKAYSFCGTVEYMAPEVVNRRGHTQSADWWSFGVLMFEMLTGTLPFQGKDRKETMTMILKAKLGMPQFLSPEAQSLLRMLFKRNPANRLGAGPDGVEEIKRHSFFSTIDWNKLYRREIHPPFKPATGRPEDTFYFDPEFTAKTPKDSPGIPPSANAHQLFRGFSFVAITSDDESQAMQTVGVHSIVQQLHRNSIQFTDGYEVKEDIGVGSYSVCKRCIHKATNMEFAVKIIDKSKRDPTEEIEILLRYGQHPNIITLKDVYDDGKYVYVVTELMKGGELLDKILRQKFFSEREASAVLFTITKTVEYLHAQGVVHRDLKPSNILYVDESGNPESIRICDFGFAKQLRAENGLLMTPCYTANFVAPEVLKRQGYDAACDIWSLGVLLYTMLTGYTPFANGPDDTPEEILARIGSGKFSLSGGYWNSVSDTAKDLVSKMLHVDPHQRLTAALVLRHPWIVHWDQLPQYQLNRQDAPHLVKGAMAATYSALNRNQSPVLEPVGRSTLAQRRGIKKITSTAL

Regarding `CC[C@@H]1O[C@@H](Oc2c(-c3ccc(O)cc3)oc3cc(O)cc(O)c3c2=O)[C@H](O)[C@H](O)[C@H]1O`, the log partition coefficient (logP) – broadly, the decadic logarithm of the partition coefficient of the neutral form, usually between octanol and water – in [1] is 1.64. Also, the half-maximal inhibitory concentration (IC50) – broadly, the concentration needed to halve the response being measured – in data set [2] is 1.51 µM.
Regarding `CCC[C@@H]1O[C@@H](Oc2c(-c3ccc(O)cc3)oc3cc(O)cc(O)c3c2=O)[C@H](O)[C@H](O)[C@H]1OC(C)=O`, the lipophilicity (logP) in data set [1] is 2.9. In addition, the IC50 in data set [2] came out at 1.5 µM.
`CC(=O)O[C@@H]1[C@@H](OC(C)=O)[C@@H](O)[C@H](Oc2c(-c3ccc(O)cc3)oc3cc(O)cc(O)c3c2=O)O[C@H]1C`: the inhibition entry (in the data set on MCF7 [3]; in [9]; in data set [10]) was “Active” each time. This molecule returned a logP in data set [1] of 2.11. Further, the Cmax – broadly, the peak of the concentration-time curve – with Plasma is 1851 ng/mL. Further, the values for the half-life in data set [4] and in data set [5] were 9 min and 24 min, respectively. The C0 in [6] was 291 ng/mL. In addition, the values for the AUC/dose with Mus musculus [7] and in the data set with Mus musculus [8] were 1023 ng·kg·h/mL/mg and 38.7 ng·kg·h/mL/mg, respectively.
For `CCC[C@@H]1O[C@@H](Oc2c(-c3ccc(O)cc3)oc3cc(O)cc(O)c3c2=O)[C@H](O)[C@H](OC(C)=O)[C@H]1OC(C)=O`, the inhibition entry (in data set [11]; with MCF7 [12]; in [13]) was “Active” in each case. For the same molecule, the Activity entry in the data set with MCF-10A is “Non-toxic”. In data set [1], this molecule gave a logP of 3.17. The inhibition (usually the percentage by which the read-out fell short of the control) at 25 µM in the data set on MCF7 [14] stood at 50%. Besides, the Ratio IC50 in data set [15] was greater than 40.
In [1], `CCC[C@@H]1O[C@@H](Oc2c(-c3ccc(O)cc3)oc3cc(O)cc(O)c3c2=O)[C@H](OC(C)=O)[C@H](O)[C@H]1OC(C)=O` showed a lipophilicity (logP) of 3.39. Also, the half-maximal inhibitory concentration (IC50) in [2] was determined as 0.62 µM.
Consider `CC(C)C[C@@H]1O[C@@H](Oc2c(-c3ccc(O)cc3)oc3cc(O)cc(O)c3c2=O)[C@H](O)[C@H](O)[C@H]1O`, for which, in data set [1], the logP was 2.41.
`CCC[C@@H]1O[C@@H](Oc2c(-c3ccc(O)cc3)oc3cc(O)cc(O)c3c2=O)[C@H](OC(C)=O)[C@H](OC(C)=O)[C@H]1OC(C)=O` registered a logP in data set [1] of 3.87. The IC50 in data set [2] is 1.77 µM.
`CCC[C@@H]1O[C@@H](Oc2c(-c3ccc(O)cc3)oc3cc(O)cc(O)c3c2=O)[C@H](O)[C@H](O)[C@H]1O` had a lipophilicity (logP) in [1] of 2.2.
